For data set [1], the target named is Cyclin-dependent kinase 2/cyclin E1 (Homo sapiens, UniProt P24941). As to the kind of experiment: Inhibition of CDK2/Cyclin-E (unknown origin) using maltose binding protein as substrate by HTRF assay. The format is protein-complex assay. In general terms: TR-FRET usually uses a lanthanide donor and a delayed reading to cut background.
Data set [2] deals with T1, CDC7/DBF4 (Cell division cycle 7-related protein kinase/Activator of S phase kinase) (Homo sapiens, UniProt O00311). Description: Inhibition of Cdc7/Dbf4 (unknown origin)-mediated phosphorylation of MCM2 by protein-A luminescent proximity homogenous assay. It is filed as protein-complex assay.
T1 sequence (Q9UBU7 whole entry): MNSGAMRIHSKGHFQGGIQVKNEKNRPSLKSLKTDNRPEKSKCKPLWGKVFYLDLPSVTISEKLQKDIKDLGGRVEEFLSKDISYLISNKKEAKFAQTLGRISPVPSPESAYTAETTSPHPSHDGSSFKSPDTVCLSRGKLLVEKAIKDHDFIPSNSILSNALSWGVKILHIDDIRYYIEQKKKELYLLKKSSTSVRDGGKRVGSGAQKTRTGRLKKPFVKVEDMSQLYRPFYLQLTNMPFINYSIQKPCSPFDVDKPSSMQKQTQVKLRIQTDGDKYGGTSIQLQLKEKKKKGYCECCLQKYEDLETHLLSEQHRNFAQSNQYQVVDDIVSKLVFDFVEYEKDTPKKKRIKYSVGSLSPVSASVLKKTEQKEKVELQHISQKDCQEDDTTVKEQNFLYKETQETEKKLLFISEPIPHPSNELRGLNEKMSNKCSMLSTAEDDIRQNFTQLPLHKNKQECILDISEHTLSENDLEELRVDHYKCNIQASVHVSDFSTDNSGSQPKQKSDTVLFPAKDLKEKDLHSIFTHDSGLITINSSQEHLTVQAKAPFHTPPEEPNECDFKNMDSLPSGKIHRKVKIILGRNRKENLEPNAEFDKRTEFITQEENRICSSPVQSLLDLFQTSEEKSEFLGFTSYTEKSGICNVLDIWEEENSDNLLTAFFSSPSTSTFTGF
T1 sequence (O00311 whole entry): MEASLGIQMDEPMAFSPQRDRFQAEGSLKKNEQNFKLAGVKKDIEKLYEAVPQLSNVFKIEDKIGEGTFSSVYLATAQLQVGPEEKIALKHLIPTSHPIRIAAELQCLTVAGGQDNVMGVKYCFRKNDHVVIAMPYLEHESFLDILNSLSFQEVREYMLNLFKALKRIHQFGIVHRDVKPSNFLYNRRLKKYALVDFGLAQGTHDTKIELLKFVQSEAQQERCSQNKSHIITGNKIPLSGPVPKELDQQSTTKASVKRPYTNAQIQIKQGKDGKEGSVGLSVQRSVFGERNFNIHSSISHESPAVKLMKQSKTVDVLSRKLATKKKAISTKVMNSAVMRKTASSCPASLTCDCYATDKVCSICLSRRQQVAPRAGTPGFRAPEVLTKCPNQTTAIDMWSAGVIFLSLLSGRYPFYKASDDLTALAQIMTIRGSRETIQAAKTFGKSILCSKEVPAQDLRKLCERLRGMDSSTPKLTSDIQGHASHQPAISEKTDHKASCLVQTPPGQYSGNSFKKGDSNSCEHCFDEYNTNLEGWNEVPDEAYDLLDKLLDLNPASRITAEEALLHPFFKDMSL
For data set [3], the target named is CDC7/DBF4 (Cell division cycle 7-related protein kinase/Activator of S phase kinase) (Homo sapiens) (UniProt Q9UBU7+O00311). Description: Ratio of IC50 for Cdc7/Dbf4 in human HCT116 cells to IC50 for Cdc7/Dbf4 (unknown origin). It is filed as cell-based. To be noted: HCT-116.
CDC7/DBF4 (Cell division cycle 7-related protein kinase/Activator of S phase kinase) (Homo sapiens), sequence (O00311 whole entry, looked up): as the sequence (O00311 whole entry) above
CDC7/DBF4 (Cell division cycle 7-related protein kinase/Activator of S phase kinase) (Homo sapiens), sequence (Q9UBU7 whole entry, looked up): as the sequence (Q9UBU7 whole entry) above
For data set [4], the target named is T1, CDC7/DBF4 (Cell division cycle 7-related protein kinase/Activator of S phase kinase). Description: Inhibition of Cdc7/Dbf4 in human HCT116 cells assessed as reduction of MCM2 phosphorylation after 14 hrs. It is filed as cell-based, HCT-116. Summed up: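 HCT-116 cells were exposed to inhibitor across a 22-point dose response for 14 h. They were then immunostained for phospho-serine MCM2 using an Alexa Fluor 488 secondary, with a Hoechst nuclear counterstain. The percentage of cells with phospho-MCM2 signal above a threshold was scored by high-content imaging, and IC50 values were derived from that.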

Data set [5] is described as follows: Intrinsic clearance in rat liver microsomes at 1 uM after 30 mins by reverse phase HPLC analysis in presence of NADPH. It is filed as ADME. The settings on record: read-out: CLH. Summed up: (§1)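 Reactions were stopped with MeCN after 0 or 30 min. Samples were analysed by reverse-phase HPLC–tandem MS to give intrinsic clearance (µl/min/mg).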
On the technique in general: Microsomes from liver hold many membrane-bound enzymes, among them those of drug oxidation.

A short description of data set [6]: Intrinsic clearance in human liver microsomes at 1 uM after 30 mins by reverse phase HPLC analysis in presence of NADPH. The format is ADME. The settings on record: read-out: CLH. The method, boiled down: as §1
For data set [7], the species on record is Homo sapiens. As to the kind of experiment: Selectivity ratio of IC50 for CDK2/Cyclin-E (unknown origin) to IC50 for Cdc7/Dbf4 (unknown origin).

A word on the IC50: it is the point on the concentration scale where inhibition reaches its midpoint.

Consider `CCOC(=O)c1sc(-c2cnccn2)nc1O`, for which the IC50 in data set [1] was > 125 µM; in data set [2] it was 26.5 µM.

For `O=C(NCc1ccccc1)c1sc(-c2ccncc2)nc1O`, the IC50 was 52.1 µM in data set [1] and 11.6 µM in data set [2].

On to `CCOC(=O)c1sc(-c2ccncc2)nc1N`, for which the concentration for half-maximal inhibition (IC50) was > 125 µM in data set [1] and 4.2 µM in data set [2].

As to `CCOC(=O)c1sc(-c2ccncc2)nc1-c1ccccc1Cl`, the IC50 in data set [1] is > 125 µM; in data set [2], 0.529 µM.

Regarding `COc1nc(-c2ccncc2)sc1C(N)=O`, the figures for the IC50 in data set [1], in data set [4] and in data set [2] were 5.71 µM, 9.93 µM and 0.0955 µM, respectively. In addition, in data set [3], the Ratio IC50 is > 100.

In the case of `CCOC(=O)c1sc(-c2ccccc2)nc1O`, the IC50 in data set [1] is > 125 µM; in data set [2], 46.7 µM.

With `CCOC(=O)c1sc(-c2ccncc2)nc1-c1ccccc1`, the IC50 in data set [1] is > 125 µM; in data set [2], 20.5 µM.

For the compound `CCOC(=O)c1sc(-c2ccnc(N)c2)nc1-c1ccccc1`, the results for the IC50 in data set [1] and in data set [2] were > 125 µM and 19.9 µM, respectively.

Turning to `O=C(NO)c1sc(-c2ccncc2)nc1-c1ccccc1`, the IC50 in data set [1] is > 125 µM; in data set [2], 1.69 µM.

`O=C(O)c1sc(-c2ccncc2)nc1-c1ccccc1`: the half-inhibitory concentration (IC50) in data set [1] is > 125 µM; in data set [2] it was 0.172 µM.

Take `CCOC(=O)c1sc(-c2cccnc2)nc1O`: the 50% inhibitory concentration (IC50) is > 125 µM in data set [1] and 32 µM in data set [2].

On to `c1ccc(-c2nc(-c3ccncc3)sc2-c2nn[nH]n2)cc1`, for which the IC50 in data set [1] was > 125 µM; in data set [2] it was 0.452 µM.

For `CCOC(=O)c1sc(-c2ccccn2)nc1O`, the IC50 in data set [1] and in data set [2] was > 125 µM each time.

Turning to `CNC(=O)c1sc(-c2ccncc2)nc1O`, the concentration for half-maximal inhibition (IC50) in data set [1] was > 125 µM; in data set [2], 8.98 µM.

`CCOC(=O)c1sc(-c2ccncc2)nc1-c1ccc(Cl)cc1Cl`: the IC50 in data set [1] is > 125 µM; in data set [2] it was 0.973 µM.

`CN(C)C(=O)c1sc(-c2ccncc2)nc1O`: the 50% inhibitory concentration (IC50) in data set [1] is > 125 µM; in data set [2], 24.4 µM.

For the compound `Cc1ccc(-c2nc(-c3ccnc(N)n3)sc2C(N)=O)c(Cl)c1`, the half-inhibitory concentration (IC50) amounted to 7.03 µM in data set [1], 1.4 µM in data set [4] and 0.00604 µM in data set [2]. In addition, the results for the microsomal CLint at 1 µM in data set [5] and in data set [6] were 140 µL/min/mg and < 14 µL/min/mg, respectively.

In the case of `CCOC(=O)c1sc(-c2ccncc2)nc1Nc1ccccc1`, the IC50 in data set [1] and in data set [2] was > 125 µM throughout.

With `CCOC(=O)c1sc(-c2ccnc(N)n2)nc1O`, the figures for the half-maximal inhibitory concentration (IC50) in data set [1] and in data set [2] were > 125 µM and 0.0415 µM, respectively.

On to `CCOC(=O)c1sc(-c2ccc(OC)cc2)nc1O`, for which the 50% inhibitory concentration (IC50) in data set [1] and in data set [2] was > 125 µM each time.

Consider `c1ccc(-c2nc(-c3ccncc3)sc2-c2nnco2)cc1`, for which the half-maximal inhibitory concentration (IC50) in data set [1] was > 125 µM; in data set [2] it was 3.87 µM.

With `O=C1Nc2ccccc2Nc2nc(-c3ccncc3)sc21`, the Ratio IC50 in data set [7] is 11. Besides, the IC50 in data set [1] amounted to 1.2 µM; in data set [2], 0.104 µM.

As for `CCOC(=O)c1cnc(-c2ccncc2)s1`, the concentration for half-maximal inhibition (IC50) in data set [1] is > 125 µM; in data set [2] it was 24 µM.

Take `CCOC(=O)c1sc(-c2cc(N)ncn2)nc1-c1ccccc1`: the IC50 in data set [1] and in data set [2] was > 125 µM in each case.

For `NNC(=O)c1sc(-c2ccncc2)nc1-c1ccccc1`, the IC50 is > 125 µM in data set [1] and 0.472 µM in data set [2].

As for `N#Cc1sc(-c2ccncc2)nc1-c1ccccc1`, the 50% inhibitory concentration (IC50) in data set [1] was > 125 µM; in data set [2], 10.3 µM.

Turning to `CCOC(=O)c1sc(-c2ccncc2)nc1-c1ccccc1O`, the half-maximal inhibitory concentration (IC50) in data set [1] is > 125 µM; in data set [2], 3.22 µM.

`CCOC(=O)c1sc(-c2ccncc2)nc1OC`: the figures for the IC50 in data set [1] and in data set [2] were > 125 µM and 17.2 µM, respectively.

Regarding `NC(=O)c1sc(-c2ccncc2)nc1-c1ccc(Cl)cc1Cl`, the IC50 in data set [1] worked out at 0.7 µM; in data set [4], 11.5 µM; in data set [2], 0.0143 µM. In data set [3], the Ratio IC50 was > 100.

Consider `O=C(O)c1sc(-c2ccncc2)nc1O`, for which the concentration for half-maximal inhibition (IC50) is > 125 µM in data set [1] and 6.13 µM in data set [2].

Turning to `CCOC(=O)c1sc(-c2ccncc2)nc1NC`, the half-inhibitory concentration (IC50) is > 125 µM in data set [1] and 7.35 µM in data set [2].

Regarding `CCOC(=O)c1sc(-c2ccncc2)nc1-c1cccc(Cl)c1Cl`, the figures for the IC50 in data set [1] and in data set [2] were > 125 µM and 0.451 µM, respectively.

Turning to `NC(=O)c1sc(-c2ccnc(N)n2)nc1-c1ccccc1C(F)(F)F`, the values for the IC50 in data set [1], in data set [4] and in data set [2] were 34.9 µM, 2.04 µM and 0.0184 µM, respectively. In addition, the microsomal CLint at 1 µM in data set [5] and in data set [6] was < 14 µL/min/mg throughout.

Consider `CCOC(=O)c1sc(-c2ccnc(CC)c2)nc1O`, for which the IC50 in data set [1] was > 125 µM; in data set [2], 7.5 µM.

As to `CCOC(=O)c1sc(-c2ccncc2)nc1-c1ccc2ccccc2c1`, the IC50 in data set [1] and in data set [2] was > 125 µM each time.

`CCOC(=O)c1sc(-c2ccncc2)nc1-c1ccc(F)cc1Cl`: the figures for the IC50 in data set [1] and in data set [2] were > 125 µM and 1.02 µM, respectively.

On to `CCOC(=O)c1sc(-c2ccsc2)nc1O`, for which the 50% inhibitory concentration (IC50) was > 125 µM in data set [1] and 29.6 µM in data set [2].

On to `CCOC(=O)c1sc(-c2ccncc2)nc1N(C)C`, for which the IC50 in data set [1] was > 125 µM; in data set [2], 0.669 µM.

Regarding `NC(=O)c1sc(-c2ccnc(N)n2)nc1-c1cc(Cl)cc(Cl)c1`, the IC50 in data set [1] is > 125 µM; in data set [4] it was 8.5 µM; in data set [2] it was 0.0623 µM. Moreover, the microsomal CLint at 1 µM in data set [5] stood at 69 µL/min/mg; in data set [6], 67 µL/min/mg.

`CCOC(=O)c1sc(-c2ccncc2)nc1NCc1ccccc1`: the IC50 is > 125 µM in data set [1] and 38.3 µM in data set [2].

Consider `CCOC(=O)c1sc(-c2ccncc2)nc1-c1ccc(OC)cc1Cl`, for which the values for the IC50 in data set [1] and in data set [2] were > 125 µM and 0.855 µM, respectively.

`NC(=O)c1sc(-c2ccncc2)nc1O`: the IC50 was > 125 µM in data set [1], > 50 µM in data set [4] and 0.115 µM in data set [2].

For `NC(=O)c1sc(-c2ccnc(N)n2)nc1-c1ccccc1F`, the figures for the concentration for half-maximal inhibition (IC50) in data set [1], in data set [4] and in data set [2] were > 125 µM, 1.07 µM and 0.0178 µM, respectively. The microsomal CLint at 1 µM in data set [5] and in data set [6] was < 14 µL/min/mg throughout.

As to `CCOC(=O)c1sc(-c2ccncc2)nc1C`, the values for the IC50 in data set [1] and in data set [2] were > 125 µM and 25.1 µM, respectively.

For `NC(=O)c1sc(-c2ccnc(N)n2)nc1-c1cc(F)ccc1F`, the IC50 in data set [1] was 34.8 µM; in data set [4], 3.62 µM; in data set [2], 0.0328 µM. The results for the microsomal CLint at 1 µM in data set [5] and in data set [6] were 28 µL/min/mg and < 14 µL/min/mg, respectively.

Turning to `CCOC(=O)c1sc(-c2ccncc2)nc1-c1cccnc1`, the half-inhibitory concentration (IC50) in data set [1] is > 125 µM; in data set [2], 8.29 µM.

As to `NC(=O)c1sc(-c2ccncc2)nc1-c1ccccc1`, the IC50 came to 34.2 µM in data set [1], 23.6 µM in data set [4] and 0.101 µM in data set [2]. In data set [3], the Ratio IC50 is > 100.

Consider `CN(C)c1nc(-c2ccnc(N)n2)sc1C(N)=O`, for which the IC50 in data set [1] worked out at 18.2 µM; in data set [4], 1.87 µM; in data set [2] it was 0.0205 µM. The results for the microsomal CLint at 1 µM in data set [5] and in data set [6] were 26 µL/min/mg and 23 µL/min/mg, respectively.

As to `CCOC(=O)c1sc(C(C)(C)C)nc1O`, the IC50 in data set [1] and in data set [2] was > 125 µM throughout.

For the origin of these results see ChEMBL document CHEMBL3259739, “Synthesis and structure-activity relationship of trisubstituted thiazoles as Cdc7 kinase inhibitors” (Eur J Med Chem, 2014).
